Screening results from PubChem.
UPR XBP1 act = activators of adaptive arm of unfolded protein response (XBP1); CHO-XBP1 luciferase reporter, IRE1-XBP1 UPR activation, luminescence; percent of tunicamycin response, DMSO as zero; activation, % at 20 µM; 330,000 compounds, 0.33% hits;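 active = versus positive control, 20 µM dose yields 30% or more activation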;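 note: 100% = tunicamycin at 10 µg/mL and 0% = DMSO only wells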
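Test system: CHO-XBP1 luciferase reporter cells | Buffer or medium: Serum-containing F12 medium, 10% FBS | Schedule: 6 h compound exposure at 37 °C, 5% CO2 | Detection: Steady-Glo luciferase glow luminescence, 10 min after reagent addition | Read-out basis: Activation, % of tunicamycin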
Jurkat NFkB inh = lowers PMA/ionomycin-induced NF-kB signal in Jurkat cells. 330,000 compounds, 0.53% hits. PMA/ionomycin-induced NF-kB luciferase reporter, luminescence. AID 435003. inhibition, % at 4 µM; in the data active = inhibition above about 50%
UPR CHOP act = apoptotic UPR (CHOP) activation; CHO-CHOP luciferase reporter, luminescence; percent of tunicamycin response over DMSO baseline; activation, % at 10 µM; 330,000 compounds, 0.34% hits;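 active = at 10 µM dose, activation of 40% or more, normalized to positive control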;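 note: 100% = tunicamycin at 10 µg/mL and 0% = DMSO alone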
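Evaluation: % reporter activation, DMSO baseline versus tunicamycin full activation; System: CHO-CHOP luciferase reporter cell line; Input: 500 cells/well; Incubation: 6 h compound treatment, 37 °C; Measured by: Steady-Glo luciferase luminescence; Dosing: one dose, 10 µM in 0.5% DMSO; Buffer or medium: F12 medium, 10% FBS; Benchmarks: positive tunicamycin 10 µg/mL, negative DMSO alone.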
CHOP inhibitor = CHOP inhibition in unfolded protein response. CHO-K1 CHOP-promoter luciferase, tunicamycin-induced, 15-18 h. inhibition, % at 10 µM. 220,000 compounds, 3.8% hits. AID 2732;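 active = compounds that reduced the stress-induced luciferase reporter signal by more than about 70% of percent inhibition, limit read from the data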;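 note: 0% = tunicamycin plus vehicle and 100% = wells without tunicamycin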
697 NFkB inh = lowers PMA/ionomycin-induced NF-kB signal in 697 B cells | 330,000 compounds, 0.33% hits | inhibition, % at 4 µM | 697 B-cell NF-kB luciferase reporter, 16 h; in the data active = inhibition above about 35%
Jurkat NFkB conf = inhibitors of the PMA/ionomycin-induced NF-kB reporter in Jurkat cells, retest; 2,700 compounds, 27% hits; shares compounds with Jurkat NFkB inh; AID 435020; Jurkat NF-kB luciferase, 16 h; inhibition, % at 4 µM;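 active = inhibition reaching about 45% at 4 µM in either replicate, limit read from the data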;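 note: plate controls were PMA/ionomycin stimulated DMSO wells for no effect and unstimulated DMSO wells for full effect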
The depositor's hits bear a star; . = not tested or not shown. Shown is part of a subset that was picked to be rich in hits.

SMILES	UPR XBP1 act	Jurkat NFkB inh	UPR CHOP act	CHOP inhibitor	697 NFkB inh	Jurkat NFkB conf
CCc1ccc2oc(-c3ccc(OC)cc3)cc(=Nc3c(C)n(C)n(-c4ccccc4)c3=O)c2c1	-4.4	-232.2	4.6	6.0	-235.6	-115.0
COCCOC(=O)C1=C(C)NC(=O)NC1c1cn(-c2ccccc2)nc1-c1cccs1 (configuration not stated)	-3.8	5.7	0.0	12.2	5.7	.
COc1ccc2c(c1OC)C(=O)N(c1cccc(C(F)(F)F)c1)C2	4.8	-163.7	6.4	55.2	-119.2	-53.1
COc1ccc(-c2ccc3oc(-c4ccc(OC)cc4)c(C#CCO)c3c2)cc1	2.0	73.2*	1.3	.	-38.8	56.9*
Cc1ccc(OCCn2cnc3cc([N+](=O)[O-])ccc3c2=O)cc1	-0.2	-1.0	-0.4	15.6	33.5	.
COc1cc(OC)cc(-n2nnnc2SCC(=O)N2CCCc3ccccc32)c1	-2.3	-18.4	0.0	17.8	12.5	.
Cc1cc(Cl)c(S(=O)(=O)N2CCSCC2)cc1OCC(=O)NC1CCCCC1	-1.9	36.7	-1.4	68.8	-12.1	.
CCOc1cc(/C=N/NC(=O)C(N)=O)cc(Br)c1O	-1.7	-2.2	-1.8	22.3	20.3	.
COc1ccccc1N1CCN(c2ccc([N+](=O)[O-])cc2Cl)CC1	-0.1	48.3	2.5	54.4	-13.6	.
O=C(Nc1nc2ccccc2[nH]1)c1cc2ccccc2o1	1.4	-195.6	1.6	-49.6	-227.5	-116.8
O=S(=O)(Nc1ccc(F)cc1Cl)c1ccc(-c2cnc(C3CC3)o2)cc1	-0.7	52.1*	-1.9	.	-25.9	51.9*
Cc1ccnc(NC(=O)Nc2ccc(Br)cc2Cl)c1	-1.7	-156.8	1.4	2.1	-225.4	-101.4
Nc1[nH]n(-c2ccccc2)c(=O)c1N=Nc1ccccc1[N+](=O)[O-]	1.8	-97.8	5.4	-1.8	-106.6	.
C=C(C)CN(CC)c1nc(N)c2c(N)nc3c(c2c1C#N)CC(=O)N3C12CC3CC(CC(C3)C1)C2	5.0	35.4	7.9	-2.7	16.4	.
Cc1ccc2c(c1)nc(-n1nc(C)cc1C)c1nnnn12	1.3	-18.6	1.7	2.2	-18.4	.
CC1CCCC(C)N1/N=C/c1ccc(O)c(O)c1 (configuration not stated)	1.4	14.8	-0.2	.	4.9	.
COCC(=O)Nc1c(C(=O)Nc2ccc3c(c2)OCCO3)oc2ccccc12	2.7	-175.7	4.1	4.7	-109.9	-94.9
CN1CCCC1CCNc1ccc2c(=O)c3ccccc3oc2c1 (configuration not stated)	-1.1	-217.6	-0.8	.	-160.7	-37.6
O=C(CCN1C(=O)C2CCCCC2C1=O)Nc1nc2ccc(F)cc2s1 (configuration not stated)	-5.8	-168.1	-1.3	.	-243.1	-47.7
CCOc1ccc(OCc2cccc(C(=O)N3CCOCC3)c2)cc1	-10.3	53.1*	-9.9	85.9*	22.6	29.9
CCOC(=O)c1[nH]c2c(c1C)C(=O)CC(c1ccc(F)cc1)C2 (configuration not stated)	4.1	63.9*	0.0	.	-21.1	58.3*
COC(=O)c1sccc1NC(=S)N1CCC(C)CC1	-1.9	5.4	-0.6	61.0	-10.4	.
Cc1ccccc1NS(=O)(=O)c1ccc(C(=O)NCC(c2ccco2)N2CCCCC2)cc1 (configuration not stated)	8.0	21.4	0.6	.	-48.2	.
COc1cc2c(c(OC)c1OC)-c1ccc(NC(=O)c3ccccc3)c(=O)cc1[C@@H](NC(C)=O)CC2	5.3	50.0	0.1	.	9.4	5.0
COc1cc(OC)c(OC)cc1CNC(=O)c1cccc(S(=O)(=O)N2CCc3ccccc3C2)c1	-2.5	45.3	6.7	.	12.3	.
NNC(=O)C(=O)NCCCN1CCOCC1	3.0	2.3	-2.0	-0.2	0.0	.
COc1ccccc1C(=O)NC(CCSC)C(=O)NNC(=O)c1ccccc1O (configuration not stated)	-3.1	-1.5	1.3	.	-18.6	.
CCN(CC(=O)N1CCCC1)S(=O)(=O)c1ccc2ccccc2c1	-3.2	12.1	1.6	.	-18.8	.
Cc1cc(N2CCC(C)CC2)nc(NCc2ccccc2)n1	8.8	53.3*	6.0	39.6	-27.6	4.2
CC(C)CSc1nc2c(c(=O)[nH]c(=O)n2C)n1CCc1ccccc1	3.6	6.0	2.0	51.7	-5.9	.
